According to ChEMBL document CHEMBL1773021, “Virtual screening identification of novel severe acute respiratory syndrome 3C-like protease inhibitors and in vitro confirmation” (Bioorg Med Chem Lett, 2011):
pIC50, pKi: −log10 of the molar value. Calls of active or inactive are those of the source. The calls are words filed in the database; no cut-off is given here.

Assays:
[1] = molecular target: Replicase polyprotein 1ab (Severe acute respiratory syndrome-related coronavirus) (UniProt P0C6X7); assay: Inhibition of SARS coronavirus recombinant 3C-like protease expressed in Escherichia coli BL21(DE3) at 100 uM after 18 mins by FRET based assay
[2] = molecular target: T1, Replicase polyprotein 1ab (Severe acute respiratory syndrome-related coronavirus, UniProt P0C6X7); assay: Inhibition of SARS coronavirus recombinant 3C-like protease expressed in Escherichia coli BL21(DE3) after 30 mins by FRET based assay
[3] = molecular target: Replicase polyprotein 1ab (Severe acute respiratory syndrome-related coronavirus) (UniProt P0C6X7); assay: Competitive inhibition of SARS coronavirus recombinant 3C-like protease expressed in Escherichia coli BL21(DE3) by Dixon plot analysis
Procedure, shortened: (§1)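 Inhibitor at 0, 20, 30, 40, 50 and 60 μM; substrate at 5, 7.5 and 10 μM. Mode assigned from Lineweaver–Burk and Dixon plots. Km and Ki come from linear regression, with Ki taken from the common x-axis intercept on the Dixon plot.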

[4] = molecular target: T1, Replicase polyprotein 1ab; assay: Inhibition of SARS coronavirus recombinant 3C-like protease expressed in Escherichia coli BL21(DE3) by Lineweaver-Burk plot analysis; procedure, shortened: as §1

| Compound | inhibition [1] [%] | pIC50 [2] | inhibition [3] | pKi [4] |
| --- | --- | --- | --- | --- |
| COc1cc(/C=N/NC(=O)/C(=C\c2ccccc2)NC(=O)c2ccccc2)cc(OC)c1O | 56.1 | 4.11 | – | – |
| Nc1nc(CSc2nnc(-c3cccc4ccccc34)n2-c2ccccc2)cs1 | 58.2 | 4.23 | – | – |
| Cc1ccc(C(=O)N/C(=C\c2ccc(-c3ccccc3[N+](=O)[O-])o2)C(=O)NCCCN(C)C)cc1 | 81.4 | 4.38 | Active | 5.00 |
| Cc1nc(C)c(C(=O)C2=C(O)C(=O)N(CCCN3CCOCC3)C2c2cccc([N+](=O)[O-])c2)s1 (stereo not drawn) | 49.1 | 3.99 | – | – |
| Cc1ccc(C(=O)N/C(=C\c2ccc(-c3cccc([N+](=O)[O-])c3)o2)C(=O)NCCCN(C)C)cc1 | 82.6 | 4.41 | Active | 5.04 |
| COc1cc(C2C(C(=O)c3ccc(OCC(C)C)cc3C)=C(O)C(=O)N2CCN(C)C)ccc1O (stereo not drawn) | 61.4 | 4.20 | – | – |
| O=C(CSc1ncnc2c1sc1nc(N3CCOCC3)c3c(c12)CCCC3)NCc1ccco1 | 53.3 | 4.04 | – | – |
